Blank lines part the entries; values can stand above or below the compound they belong to. Active and inactive are the calls of the source. The rule behind the calls is not given here.
Experiments:
[1] = molecular target: T1, Polyunsaturated fatty acid 5-lipoxygenase (Rattus norvegicus) (UniProt P12527); assay: The compound was tested for the in vitro inhibition of 5-lipoxygenase (5-lo) from the 20000 g supernatant of RBI-1 cells at a concentration of 30 uM; type: cell-based
T1 sequence (whole entry): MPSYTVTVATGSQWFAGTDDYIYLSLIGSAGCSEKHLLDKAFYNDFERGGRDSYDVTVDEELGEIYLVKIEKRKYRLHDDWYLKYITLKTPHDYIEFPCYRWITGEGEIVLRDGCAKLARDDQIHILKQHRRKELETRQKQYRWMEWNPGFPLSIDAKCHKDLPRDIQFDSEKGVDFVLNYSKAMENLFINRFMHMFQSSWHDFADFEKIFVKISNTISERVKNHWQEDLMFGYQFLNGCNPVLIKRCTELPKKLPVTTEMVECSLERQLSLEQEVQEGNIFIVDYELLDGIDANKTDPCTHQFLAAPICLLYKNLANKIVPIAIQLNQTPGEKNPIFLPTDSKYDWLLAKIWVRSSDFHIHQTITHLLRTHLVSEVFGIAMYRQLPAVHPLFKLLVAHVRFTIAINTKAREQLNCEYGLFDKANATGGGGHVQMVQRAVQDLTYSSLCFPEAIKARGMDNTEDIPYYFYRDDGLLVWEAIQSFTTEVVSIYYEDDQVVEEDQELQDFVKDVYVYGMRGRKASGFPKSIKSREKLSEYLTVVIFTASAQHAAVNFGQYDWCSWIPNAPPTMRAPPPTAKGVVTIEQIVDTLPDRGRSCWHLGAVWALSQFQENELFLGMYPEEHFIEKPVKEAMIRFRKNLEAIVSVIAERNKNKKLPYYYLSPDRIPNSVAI
Summary of the method: (§1)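 20000g supernatant of homogenized RBL-1 cells (7.5 × 10⁶ cell equiv/mL) preincubated 20 min at 37 °C with inhibitor or 2% Me₂SO vehicle in pH 6.8 BES/PIPES buffer with EDTA, NaCl, 0.7 mM CaCl₂. Reaction started with 66 μM [¹⁴C]arachidonic acid. [¹⁴C]-5-HETE counted by scintillation, corrected for [³H]-5-HETE recovery.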

[2] = tested on: 15-lipoxygenase (Glycine max); assay: The compound was tested for the in vitro inhibition of 15-lipoxygenase of soybean at a concentration of 100 uM; conditions: at 100 µM
[3] = tested on: cyclooxygenase (Ovis aries); assay: The compound was tested for the in vitro inhibition of Prostaglandin G/H synthase of sheep seminal vesicle at a concentration of 100 uM
[4] = molecular target: T2, Arachidonate 12-lipoxygenase (Rattus norvegicus) (UniProt Q02759); assay: The compound was tested for the in vitro inhibition of platelet 12-lipoxygenase at a concentration of 100 uM
T2 sequence (whole entry): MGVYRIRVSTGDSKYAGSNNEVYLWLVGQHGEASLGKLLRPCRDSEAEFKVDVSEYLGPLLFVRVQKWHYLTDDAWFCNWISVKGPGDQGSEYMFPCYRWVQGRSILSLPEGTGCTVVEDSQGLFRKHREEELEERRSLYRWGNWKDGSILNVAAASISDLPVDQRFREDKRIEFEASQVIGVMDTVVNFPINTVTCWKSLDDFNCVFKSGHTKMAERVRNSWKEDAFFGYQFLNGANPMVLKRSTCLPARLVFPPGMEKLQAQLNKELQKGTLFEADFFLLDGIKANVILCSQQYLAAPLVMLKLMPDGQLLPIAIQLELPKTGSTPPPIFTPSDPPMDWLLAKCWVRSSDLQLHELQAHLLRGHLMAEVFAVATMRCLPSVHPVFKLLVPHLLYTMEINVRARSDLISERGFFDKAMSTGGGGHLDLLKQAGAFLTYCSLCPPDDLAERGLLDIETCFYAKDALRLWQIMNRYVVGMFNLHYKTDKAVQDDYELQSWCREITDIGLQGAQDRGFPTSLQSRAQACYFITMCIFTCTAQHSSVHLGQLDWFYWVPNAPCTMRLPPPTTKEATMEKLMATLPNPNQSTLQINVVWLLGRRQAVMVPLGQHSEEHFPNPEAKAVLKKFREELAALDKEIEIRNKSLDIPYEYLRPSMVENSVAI

[5] = molecular target: T3, Polyunsaturated fatty acid 5-lipoxygenase (Rattus norvegicus, UniProt P12527); assay: In vitro inhibition of 5-lipoxygenase (5-lo) from the 20000 g supernatant of RBI-1 cells; type: cell-based
T3 sequence (P12527 whole entry): T1 sequence (whole entry)

[6] = molecular target: T1, Polyunsaturated fatty acid 5-lipoxygenase (Rattus norvegicus); assay: The compound was tested for the in vitro inhibition of 5-lipoxygenase (5-lo) from the 20000 g supernatant of RBI-1 cells; NS indicates nonsignificant inhibition at 32 uM concentration; type: cell-based; summary of the method: as §1
[7] = molecular target: T1, Polyunsaturated fatty acid 5-lipoxygenase (Rattus norvegicus); assay: The compound was tested for the in vitro inhibition of 5-lipoxygenase (5-lo) from the 20000 g supernatant of RBI-1 cells measured at a concentration of 30 uM; type: cell-based; summary of the method: as §1
[8] = tested on: cyclooxygenase (Ovis aries); assay: The compound was tested for the in vitro inhibition of Prostaglandin G/H synthase of sheep seminal vesicle at a concentration of 30 uM
[9] = tested on: 15-lipoxygenase (Glycine max); assay: The compound was tested for the in vitro inhibition of 15-lipoxygenase of soybean at a concentration of 10 uM; conditions: at 10 µM
[10] = molecular target: T3, Polyunsaturated fatty acid 5-lipoxygenase; assay: Inhibition of 5-lipoxygenase (5-lo) in intact rat polymorphonuclear leukocyte RPMNL
Summary of the method: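 Pleural PMNL from carrageenan-injected male Sprague-Dawley rats (200-250 g). Erythrocytes lysed with water, cells washed and held in HEPES/Earle's salts pH 7.0 with 1 mg/mL BSA. 5×10^6 cells preincubated 15 min at 37 °C with compound or DMSO (final 2%). Stimulated with A23187 (final 8.3 μM) for 10 min, stopped on ice. Methanol extracts assayed for LTB₄ by HPLC.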

[11] = molecular target: T1, Polyunsaturated fatty acid 5-lipoxygenase (Rattus norvegicus); assay: The compound was tested for the in vitro inhibition of 5-lipoxygenase from the 20000 g supernatant of RBI-1 cells; NS indicates nonsignificant inhibition at 32 uM concentration; type: cell-based; summary of the method: as §1
[12] = molecular target: T4, Polyunsaturated fatty acid 5-lipoxygenase (Homo sapiens, UniProt P09917); assay: The compound was tested for the inhibition of 5-lipoxygenase (5-lo) in human whole blood (HWBL); type: tissue-based
T4 sequence (P09917 whole entry): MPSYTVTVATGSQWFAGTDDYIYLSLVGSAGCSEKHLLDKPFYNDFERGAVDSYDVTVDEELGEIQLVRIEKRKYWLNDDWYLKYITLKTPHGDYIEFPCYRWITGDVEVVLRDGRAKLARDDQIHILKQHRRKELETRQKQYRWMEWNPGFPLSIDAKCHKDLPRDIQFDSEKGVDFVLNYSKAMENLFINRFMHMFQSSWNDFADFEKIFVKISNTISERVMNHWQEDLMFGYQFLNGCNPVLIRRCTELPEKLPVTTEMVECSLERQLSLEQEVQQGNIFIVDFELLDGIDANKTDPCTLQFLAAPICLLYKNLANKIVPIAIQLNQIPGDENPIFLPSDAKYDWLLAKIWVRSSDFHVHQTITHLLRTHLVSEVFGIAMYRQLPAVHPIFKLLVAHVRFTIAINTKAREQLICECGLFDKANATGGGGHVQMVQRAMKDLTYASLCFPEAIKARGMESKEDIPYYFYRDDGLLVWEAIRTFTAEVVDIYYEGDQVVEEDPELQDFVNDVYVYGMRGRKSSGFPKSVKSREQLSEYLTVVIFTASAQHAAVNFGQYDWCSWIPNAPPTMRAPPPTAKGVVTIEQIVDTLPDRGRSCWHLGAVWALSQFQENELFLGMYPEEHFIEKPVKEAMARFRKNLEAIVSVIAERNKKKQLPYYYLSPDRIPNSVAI
Summary of the method: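 Heparinized (20 units/mL) human blood preincubated 15 min at 37 °C with compound or vehicle. Challenged with A23187 in DMSO (final 50 μM) for 30 min, then chilled and centrifuged. Plasma extracted with 4 volumes methanol for at least 2 h at 3 °C. LTB₄ measured by RIA or EIA.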

Structure (SMILES): Oc1nc(-c2ccccc2)sc1CCc1ccccc1
inhibition [2]: 34%
inhibition [3]: 11%
inhibition [4]: 3%

Structure (SMILES): CCCCCC/C(O)=C\C/C=C\C/C=C\C=C\CCCCC(=O)O
IC50 [5]: 7.3 µM

Structure (SMILES): CCCCc1sc(-c2ccccc2)nc1O
IC50 [5]: 18 µM

Structure (SMILES): Nc1nc(-c2ccccc2)sc1-c1ccccc1
inhibition [6]: inactive

Structure (SMILES): O=C1CSC(c2cccnc2)=N1
inhibition [7]: 8%

Structure (SMILES): Cc1sc(N)nc1O
inhibition [11]: inactive

Structure (SMILES): CCCCC/C=C/C/C=C/C/C=C/C/C=C/CCCC(=O)NO
IC50 [5]: 2.2 µM

Structure (SMILES): CCCc1sc(-c2ccccc2)nc1OC(=O)OCc1ccccc1
IC50 [5]: 2.8 µM
IC50 [10]: 1.2 µM

Structure (SMILES): O=C(O)c1ccc(-c2nc(O)c(-c3ccccc3)s2)cc1
IC50 [5]: 1.2 µM

Structure (SMILES): CC(=O)Oc1nc(-c2ccccc2)sc1-c1ccccc1
IC50 [12]: 0.45 µM
IC50 [5]: 0.4 µM

Structure (SMILES): Oc1nc(-c2ccncc2)sc1-c1ccccc1
IC50 [5]: 0.54 µM

Structure (SMILES): CC(=O)Oc1nc(-c2ccc(-c3ccccc3)cc2)sc1-c1ccccc1
IC50 [5]: 1.4 µM
IC50 [10]: 0.9 µM

Structure (SMILES): CCOC(=O)c1sc(-c2ccccc2)nc1O
inhibition [1]: 17%

Structure (SMILES): CCCc1sc(-c2ccccc2)nc1OS(C)(=O)=O
inhibition [6]: inactive

Structure (SMILES): CCCc1sc(-c2ccccc2)nc1OC(=O)NC
IC50 [12]: 5.1 µM
IC50 [5]: 8.8 µM
IC50 [10]: 0.4 µM

Structure (SMILES): CCOC(=O)Cc1nc(O)c(C)s1
inhibition [6]: inactive

Structure (SMILES): CCCc1sc(-c2ccccc2)nc1OC(=O)Nc1ccccc1
IC50 [5]: 0.46 µM
IC50 [10]: 1 µM

Structure (SMILES): Oc1nc(-c2cccnc2)sc1-c1ccccc1
IC50 [12]: 2.9 µM
IC50 [5]: 1.1 µM

Structure (SMILES): CCOC(=O)c1nc(O)c(C)s1
inhibition [6]: inactive

Other lines, results leading:

inhibition [1]: 40%
Structure (SMILES): Cc1sc(-c2ccc(-c3ccccc3)cc2)nc1O

IC50 [5]: 31 µM
Structure (SMILES): Cc1sc(-c2cc[nH]n2)nc1O

IC50 [5]: 4.8 µM
Structure (SMILES): Cc1sc(-c2ccc(C(N)=O)cc2)nc1O

IC50 [5]: 2.7 µM
Structure (SMILES): Cc1sc(-c2ccc(SC(F)(F)F)cc2)nc1O

inhibition [8]: 32%
inhibition [9]: 44%
inhibition [4]: 51%
Structure (SMILES): Cc1sc(-c2ccccc2)nc1O

IC50 [10]: 1.2 µM
Structure (SMILES): Cc1ccc(-c2nc(O)c(C)s2)cc1

IC50 [12]: 2.4 µM
inhibition [2]: 22%
IC50 [5]: 0.37 µM
IC50 [10]: 0.45 µM
inhibition [3]: 25%
inhibition [4]: 6%
Structure (SMILES): COc1ccc(-c2nc(O)c(-c3ccccc3)s2)cc1

IC50 [12]: 0.74 µM
IC50 [5]: 0.8 µM
Structure (SMILES): Cc1ccc(-c2nc(O)c(-c3ccccc3)s2)cc1

IC50 [5]: 2.2 µM
Structure (SMILES): Cc1sc(-c2ccc(S(N)(=O)=O)cc2)nc1O

IC50 [5]: 1.4 µM
Structure (SMILES): CC(=O)c1ccc(-c2nc(O)c(C)s2)cc1

— ChEMBL document CHEMBL1125582, “4-hydroxythiazole inhibitors of 5-lipoxygenase” (J Med Chem, 1991)
